From ChEMBL document CHEMBL3997768, “The synthesis and antistaphylococcal activity of dehydroabietic acid derivatives: modifications at C12 and C7” (2017)
Converted amounts (≈) assume the structure as drawn. The source made the active and inactive calls. No rule for the calls is given here.

What was measured:
Format in all cases: functional
Staphylococcus aureus [1] = test: Antibacterial activity against linezolid-resistant Staphylococcus aureus NRS-271 containing phage type E-MRSA after 18 hrs by two fold serial dilution method; details: NRS-271, 18 h
In short: (§1)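 Strains grown overnight at 37 °C in TSB without antibiotic. Cultures were diluted 1000-fold, grown at 37 °C for 2–3 h to A600 0.6, then diluted 1:400 in fresh TSB. Equal volumes of bacteria and two-fold serial DMSO dilutions (final 0.39–50) were mixed. A600 was read after 18 h. MIC was the lowest concentration inhibiting growth. Run in triplicate, with vancomycin and tetracycline controls.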

Staphylococcus aureus [2] = test: Antibacterial activity against aminoglycosides/tetracycline-resistant Staphylococcus aureus NRS-1 after 18 hrs by two fold serial dilution method; details: NRS-1, 18 h; in short: as §1
Escherichia coli = test: Antibacterial activity against Escherichia coli AB1157 at 50 ug/ml after 18 hrs by two fold serial dilution method
In short: (§2)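 Strains were grown overnight at 37 °C in TSB without antibiotic, diluted 1000-fold, and grown 2–3 h to A600 0.6. They were then diluted 1:400 in fresh TSB. Compounds in DMSO were two-fold serially diluted to a final 0.39–50 and mixed with an equal volume of bacteria. A600 was read after 18 h. MIC is the lowest concentration inhibiting growth. Triplicate; vancomycin and tetracycline were positive controls.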

Staphylococcus aureus [3] = test: Antibacterial activity against Staphylococcus aureus Newman after 18 hrs by two fold serial dilution method; in short: as §2
Staphylococcus aureus [4] = test: Antibacterial activity against erythromycin-resistant Staphylococcus aureus NRS-70 after 18 hrs by two fold serial dilution method; details: NRS-70, 18 h; in short: as §1
Staphylococcus aureus [5] = test: Antibacterial activity against gentamicin-resistant Staphylococcus aureus NRS-108 after 18 hrs by two fold serial dilution method; details: NRS-108, 18 h; in short: as §1
Staphylococcus aureus [6] = test: Antibacterial activity against oxacillin/tetracycline-resistant Staphylococcus aureus NRS-100 after 18 hrs by two fold serial dilution method; details: NRS-100, 18 h; in short: as §1

Structure (SMILES)	MIC (Staphylococcus aureus [1]) [µM]	MIC (Staphylococcus aureus [2]) [µM]	Activity (Escherichia coli)	MIC (Staphylococcus aureus [3]) [µM]	MIC (Staphylococcus aureus [4]) [µM]	MIC (Staphylococcus aureus [5]) [µM]	MIC (Staphylococcus aureus [6]) [µM]
CC(C)c1cc2c(cc1Br)[C@@]1(C)CCC[C@@](C)(C(=O)O)[C@@H]1C/C2=N\OCCNC(=O)c1ccc(Cl)s1	1.56 to 2.5 (≈ 0.93 to 1.49 µg/mL)	5.25 to 10.5 (≈ 3.13 to 6.25 µg/mL)	inactive	4.19 (≈ 2.5 µg/mL)	2.62 to 4.19 (≈ 1.56 to 2.5 µg/mL)	2.62 to 4.19 (≈ 1.56 to 2.5 µg/mL)	4.19 (≈ 2.5 µg/mL)
CC(C)c1cc2c(cc1Br)[C@@]1(C)CCC[C@@](C)(C(=O)O)[C@@H]1C/C2=N\OCCCNC(=O)c1ccc(Br)s1	2.38 to 3.82 (≈ 1.56 to 2.5 µg/mL)	> 19.1	inactive	1.91 to 3.82 (≈ 1.25 to 2.5 µg/mL)	2.38 to 3.82 (≈ 1.56 to 2.5 µg/mL)	2.38 to 3.82 (≈ 1.56 to 2.5 µg/mL)	4.78 (≈ 3.13 µg/mL)
CC(C)c1cc2c(cc1Br)[C@@]1(C)CCC[C@@](C)(C(=O)O)[C@@H]1C/C2=N\OCCCNC(=O)c1cc(Br)cs1	2.38 to 3.82 (≈ 1.56 to 2.5 µg/mL)	4.78 to 9.55 (≈ 3.13 to 6.25 µg/mL)	inactive	1.91 to 3.82 (≈ 1.25 to 2.5 µg/mL)	1.91 to 2.38 (≈ 1.25 to 1.56 µg/mL)	2.38 to 3.82 (≈ 1.56 to 2.5 µg/mL)	4.78 (≈ 3.13 µg/mL)
CN[C@H](CC(C)C)C(=O)N[C@H]1C(=O)N[C@@H](CC(N)=O)C(=O)N[C@H]2C(=O)N[C@H]3C(=O)N[C@H](C(=O)N[C@H](C(=O)O)c4cc(O)cc(O)c4-c4cc3ccc4O)[C@H](O)c3ccc(c(Cl)c3)Oc3cc2cc(c3O[C@@H]2O[C@H](CO)[C@@H](O)[C@H](O)[C@H]2O[C@H]2C[C@](C)(N)[C@H](O)[C@H](C)O2)Oc2ccc(cc2Cl)[C@H]1O [VANCOMYCIN]	< 1.72	1.72 to 3.45 (≈ 2.49 to 5 µg/mL)		< 1.73	< 1.72	< 1.72	0.86 to 1.72 (≈ 1.25 to 2.49 µg/mL)
CC(C)c1cc2c(cc1Br)[C@@]1(C)CCC[C@@](C)(C(=O)O)[C@@H]1C/C2=N\OCCCNC(=O)c1ccc(C(F)(F)F)cc1	2.45 to 3.92 (≈ 1.56 to 2.5 µg/mL)	9.8 to 19.6 (≈ 6.25 to 12.5 µg/mL)	inactive	1.96 to 3.92 (≈ 1.25 to 2.5 µg/mL)	1.96 to 2.45 (≈ 1.25 to 1.56 µg/mL)	2.45 to 3.92 (≈ 1.56 to 2.5 µg/mL)	4.91 (≈ 3.13 µg/mL)
CC(C)c1cc2c(cc1Br)[C@@]1(C)CCC[C@@](C)(C(=O)O)[C@@H]1C/C2=N\OCCCNC(=O)c1cccc(C(F)(F)F)c1	3.92 to 4.91 (≈ 2.5 to 3.13 µg/mL)	> 19.6	inactive	1.96 to 3.92 (≈ 1.25 to 2.5 µg/mL)	4.91 (≈ 3.13 µg/mL)	3.92 to 4.91 (≈ 2.5 to 3.13 µg/mL)	4.91 (≈ 3.13 µg/mL)
CC(C)c1cc2c(cc1Br)[C@@]1(C)CCC[C@@](C)(C(=O)O)[C@@H]1C/C2=N\OCCNC(=O)c1cc2ccccc2s1	2.05 to 2.55 (≈ 1.25 to 1.56 µg/mL)	4.09 to 5.12 (≈ 2.5 to 3.13 µg/mL)	inactive	2.04 to 4.09 (≈ 1.25 to 2.5 µg/mL)	2.04 to 4.09 (≈ 1.25 to 2.5 µg/mL)	2.55 to 4.09 (≈ 1.56 to 2.5 µg/mL)	2.55 to 4.09 (≈ 1.56 to 2.5 µg/mL)
CC(C)c1cc2c(cc1Br)[C@@]1(C)CCC[C@@](C)(C(=O)O)[C@@H]1C/C2=N\OCCCNC(=O)Cc1ccc(C(F)(F)F)cc1	4.8 to 9.59 (≈ 3.13 to 6.25 µg/mL)	> 19.2	inactive	3.84 (≈ 2.5 µg/mL)	2.39 to 3.84 (≈ 1.56 to 2.5 µg/mL)	2.39 to 3.84 (≈ 1.56 to 2.5 µg/mL)	4.8 to 9.59 (≈ 3.13 to 6.25 µg/mL)
CC(C)c1cc2c(cc1Br)[C@@]1(C)CCC[C@@](C)(C(=O)O)[C@@H]1C/C2=N\OCCNC(=O)c1cccc(C(F)(F)F)c1	2.5 to 4.01 (≈ 1.56 to 2.5 µg/mL)	5.02 (≈ 3.13 µg/mL)	inactive	4.01 (≈ 2.5 µg/mL)	2.5 to 4.01 (≈ 1.56 to 2.5 µg/mL)	2.5 to 4.01 (≈ 1.56 to 2.5 µg/mL)	5.02 (≈ 3.13 µg/mL)
CC(C)c1cc2c(cc1Br)[C@@]1(C)CCC[C@@](C)(C(=O)O)[C@@H]1C/C2=N\OCCNC(=O)c1ccc(Br)s1	2.44 to 3.9 (≈ 1.56 to 2.5 µg/mL)	4.89 to 9.76 (≈ 3.13 to 6.25 µg/mL)	inactive	3.9 (≈ 2.5 µg/mL)	2.44 to 3.9 (≈ 1.56 to 2.5 µg/mL)	2.44 to 3.9 (≈ 1.56 to 2.5 µg/mL)	4.89 (≈ 3.13 µg/mL)
CN(C)[C@@H]1C(O)=C(C(N)=O)C(=O)[C@@]2(O)C(O)=C3C(=O)c4c(O)cccc4[C@@](C)(O)[C@H]3C[C@@H]12 [TETRACYCLINE]	< 7.04	> 56.2		< 2.16	< 7.04	< 7.04	< 7.04
CC(C)c1cc2c(cc1Br)[C@@]1(C)CCC[C@@](C)(C(=O)O)[C@@H]1C/C2=N\OCCCNC(=O)c1ccc[nH]1	2.79 to 4.48 (≈ 1.56 to 2.5 µg/mL)	5.6 (≈ 3.13 µg/mL)	inactive	4.48 (≈ 2.5 µg/mL)	2.79 to 4.48 (≈ 1.56 to 2.5 µg/mL)	2.79 to 4.48 (≈ 1.56 to 2.5 µg/mL)	2.79 to 4.48 (≈ 1.56 to 2.5 µg/mL)
CC(C)c1cc2c(cc1Br)[C@@]1(C)CCC[C@@](C)(C(=O)O)[C@@H]1C/C2=N\OCCCNC(=O)c1ccc(Cl)s1	2.56 to 4.1 (≈ 1.56 to 2.5 µg/mL)	10.2 to 20.5 (≈ 6.25 to 12.5 µg/mL)	inactive	2.05 to 4.1 (≈ 1.25 to 2.5 µg/mL)	2.56 to 4.1 (≈ 1.56 to 2.5 µg/mL)	2.56 to 4.1 (≈ 1.56 to 2.5 µg/mL)	5.13 (≈ 3.13 µg/mL)
CC(C)c1cc2c(cc1Br)[C@@]1(C)CCC[C@@](C)(C(=O)O)[C@@H]1C/C2=N\OCCCNC(=O)c1cc2ccccc2s1	> 40	> 40	inactive	4 (≈ 2.5 µg/mL)	> 40	> 40	> 40
CC(C)c1cc2c(cc1Br)[C@@]1(C)CCC[C@@](C)(C(=O)O)[C@@H]1C/C2=N\OCCCNC(=O)Cc1cccc(C(F)(F)F)c1	2.39 to 3.84 (≈ 1.56 to 2.5 µg/mL)	> 19.2	inactive	1.92 to 3.84 (≈ 1.25 to 2.5 µg/mL)	1.92 to 2.39 (≈ 1.25 to 1.56 µg/mL)	2.39 to 3.84 (≈ 1.56 to 2.5 µg/mL)	3.84 to 4.8 (≈ 2.5 to 3.13 µg/mL)
